Here are results for 17 molecules from ChEMBL document CHEMBL5131498, “Synthesis and biological evaluation of orally active prodrugs and analogs of para-aminosalicylic acid (PAS)” (Eur J Med Chem, 2022).

Data set [1] in a line: Ratio of compound AUC to para-aminosalicylic acid AUC in CD-1 mouse. Format: ADME. As to conditions: in vivo.
Data set [2] relates to Mycobacterium tuberculosis. Put plainly: Antimycobacterial activity against Mycobacterium tuberculosis H37Rv assessed as inhibition of bacterial growth measured after 10 days by microbroth dilution method. Particulars: 240 h, time 10 day. It counts as functional.
Data set [3] can be described thus: AUC in CD-1 mouse at 10 mg/kg, po administered as single dose and measured up to 5 hrs by LC-MS/MS analysis. Further details: dose 10 mg/kg, time < 5 hrs, route po. As to conditions: in vivo. It counts as ADME, organism-based. In a few lines:
(§1)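 Snapshot PK: single oral gavage at 10 mg/kg in 5% dimethylacetamide:60% PEG 300:35% (5% dextrose in water) solution to female CD-1 mice (n = 2). Tail-vein blood (K2EDTA) at 0.5, 1, 3, 5 h; plasma protein-precipitated in MeCN with internal standard, prodrug and released PAS quantified by LC-MS/MS; AUC by non-compartmental analysis.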

Data set [4] is described as follows: AUC in CD-1 mouse plasma assessed as para-aminosalicylic acid AUC at 10 mg/kg, po administered as single dose and measured up to 5 hrs by HPLC-MS/MS analysis. It counts as ADME, organism-based. More on the design: time < 5 hrs, dose 10 mg/kg, route po. Particulars: in vivo. The method in brief:
as §1

The nature of data set [5]: Metabolic stability in human plasma assessed as parent compound remaining at 1 ug/ml measured after 2 hrs by LC-MS/MS analysis. It counts as ADME, cell-free. As to conditions: at 1 µg/mL, read-out: Stability. The method in brief: (§2)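 Compound at 1 μg/mL final (from 20 μg/mL DMSO stock; 5% DMSO) incubated in K2EDTA plasma (female CD-1 mouse or human) at 37 °C with shaking. Aliquots quenched in 1:1 MeCN/MeOH with verapamil; parent and released PAS measured by high-resolution LC-MS/MS; percent parent remaining versus initial concentration at 120 min.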

A short description of data set [6]: Metabolic stability in CD-1 mouse plasma assessed as parent compound remaining at 1 ug/ml measured after 2 hrs by LC-MS/MS analysis. Format: ADME, cell-free. Particulars: at 1 µg/mL, read-out: Stability. The method in brief:
as §2

Data set [7] is described as follows: AUC in CD-1 mouse at 25 mg/kg, po administered as single dose and measured up to 24 hrs by LC-MS/MS analysis. More on the design: dose 25 mg/kg, time < 24 hrs, route po. As to conditions: in vivo. Format: ADME, organism-based. In a few lines: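 Female CD-1 mice (n = 3) given a single oral gavage dose of 25 mg/kg as a 0.5% CMC/0.5% Tween 80 suspension. Tail-vein blood was drawn at 0.5, 1, 3, 5, 7 and 24 h into K2EDTA and plasma stored at −80 °C. Only PAS was quantified, by LC-MS/MS after MeCN precipitation.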

A short description of data set [8]: AUC in CD-1 mouse plasma assessed as para-aminosalicylic acid AUC at 25 mg/kg, po administered as single dose and measured up to 24 hrs by LC-MS/MS analysis. It counts as ADME, organism-based. Further details: dose 25 mg/kg, time < 24 hrs, route po. As to conditions: in vivo.
Data set [9] deals with Mycobacterium tuberculosis. In words: Antimycobacterial activity against drug susceptible Mycobacterium tuberculosis H37Rv assessed as inhibition of bacterial growth measured after 2 weeks by microbroth dilution method. Format: functional. Particulars: 336 h. The method in brief:
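Diluted 1000-fold into 96-well plates with 2-fold serial compound dilutions and incubated at 37 °C for 2 weeks. Growth scored by mirror at 1 and 2 weeks. MIC is the lowest concentration completely inhibiting growth; tested in duplicate. DMSO, isoniazid and linezolid served as controls.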
A general note: Dilution methods test growth across graded concentrations, often in twofold steps.

The nature of data set [10]: AUC in CD-1 mouse plasma assessed as para-aminosalicylic acid AUC at 25 mg/kg, po administered as single dose and measured up to 5 hrs by LC-MS/MS analysis. Format: ADME, organism-based. Further details: dose 25 mg/kg, time < 5 hrs, route po. As to conditions: in vivo. The method in brief: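 Female CD-1 mice (n = 2) dosed once by oral gavage at 25 mg/kg in 5% dimethylacetamide:60% PEG 300:35% (5% dextrose in water). Lateral tail-vein blood into K2EDTA at 0.5, 1, 3, 5 h; plasma analysed by LC-MS/MS after MeCN precipitation with internal standard; AUC over 5 h by non-compartmental fit.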

Values after ≈ are worked out from the molar mass of the structure shown. Some results are limits rather than exact numbers.

For the molecule `COC(=O)c1ccc(N)cc1O`, the “Ratio AUC” value in [1] turned out to be 0.2. Moreover, the MIC90 in data set [2] is 64 µM (≈ 10.7 µg/mL). Also, the AUC at 5 h in data set [3] was found to be 1.7 µg·h/mL. For the same molecule, the AUC in [4] is 0.053 µg·h/mL. Besides, the remaining at 2 h, 1 ug/ml in data set [5] came out at 94%; in [6] it was 84%.
With `[N-]=[N+]=Nc1ccc(C(=O)O)c(O)c1`, the “Ratio AUC” value in data set [1] amounted to 430. The molecule further had an AUC in data set [7] of 900 µg·h/mL. For the same molecule, the MIC90 in [2] was found to be 128 µM (≈ 22.9 µg/mL).
Take `CC(C)(C)C(=O)OCOC(=O)c1ccc(N)cc1O`: the exposure (AUC) came out at 0.46 µg·h/mL in data set [4] and 0.3 µg·h/mL in data set [8]. Further, the remaining at 2 h, 1 ug/ml in data set [5] came out at 15%; in data set [6], 0%.
For `CNc1ccc(C(=O)O)c(O)c1`, the “Ratio AUC” value in data set [1] is on record as 59. The AUC in data set [7] came out at 130 µg·h/mL. For the same molecule, the MIC90 in [2] is > 128 µM.
As to `CCOC(=O)c1cc(F)c(N)cc1O`, the “Ratio AUC” value in data set [1] is given as 0.02. Moreover, in data set [2], the MIC90 is > 128 µM.
On to `CNc1ccc(C(=O)OC)c(O)c1`, for which the AUC at 5 h in data set [3] is 0.078 µg·h/mL. Besides, the remaining at 2 h, 1 ug/ml is 96% in [5] and 90% in data set [6].
`Cl.Nc1cc(O)c(C(=O)O)c(F)c1`: in data set [1], the “Ratio AUC” value was found to be 1.2. This molecule displayed an area under the curve (AUC) in data set [7] of 2.4 µg·h/mL. Also, the MIC90 in data set [2] was 64 µM.
Consider `CC(C)OC(=O)OC(C)OC(=O)c1ccc(N)cc1O` (centres undefined), for which the AUC in data set [4] worked out at 0.19 µg·h/mL. Moreover, the figures for the remaining at 2 h, 1 ug/ml in data set [5] and in [6] were 24% and 0%, respectively.
As to `Cl.Nc1ccc(C(=O)O)c(O)c1F`, the “Ratio AUC” value in data set [1] came out at 1.9. Moreover, in [7], the AUC stood at 4 µg·h/mL. The MIC90 in data set [2] was 32 µM.
Turning to `CC(C)OC(=O)c1ccc(N)cc1O`, the “Ratio AUC” value in data set [1] is on record as 0.6. Also, the MIC90 in data set [2] was > 128 µM. The AUC at 5 h in data set [3] is 0.23 µg·h/mL. Besides, the values for the remaining at 2 h, 1 ug/ml in data set [5] and in data set [6] were 93% and 94%, respectively.
For `Nc1cc(O)c(C(=O)O)cc1F`, the “Ratio AUC” value in [1] is recorded as 4.9. The molecule also displayed an AUC in data set [7] of 10 µg·h/mL. Besides, the results for the MIC90 in data set [9] and in data set [2] were 6.3 µM (≈ 1.08 µg/mL) and 8 µM (≈ 1.37 µg/mL), respectively.
For `Cc1oc(=O)oc1COC(=O)c1ccc(N)cc1O`, the AUC in data set [10] worked out at 0.25 µg·h/mL. Further, the remaining at 2 h, 1 ug/ml in data set [5] and in [6] was 0% each time.
On to `CC(OC(=O)c1ccc(N)cc1O)OC(=O)C(C)(C)C` (centres undefined), for which the AUC in [10] worked out at 0.19 µg·h/mL. Moreover, the remaining at 2 h, 1 ug/ml in data set [5] and in data set [6] was 0% throughout.
With `CC(C)OC(=O)OCOC(=O)c1ccc(N)cc1O`, the AUC in [4] amounted to 0.019 µg·h/mL. Besides, the remaining at 2 h, 1 ug/ml in data set [5] and in data set [6] was 0% each time.
Regarding `CCOC(=O)c1ccc(N)cc1O`, the “Ratio AUC” value in data set [1] is listed as 0.1. For the same molecule, in data set [2], the MIC90 came out at 2 µM (≈ 0.362 µg/mL). In addition, the AUC at 5 h in data set [3] amounted to 0.044 µg·h/mL. Moreover, the remaining at 2 h, 1 ug/ml in data set [5] was 94%; in data set [6], 92%.
As to `Nc1ccc(C(=O)O)c(O)c1` [AMINOSALICYLIC ACID], the “Ratio AUC” value in data set [1] was determined as 1. The MIC90 amounted to 0.2 µM (≈ 0.0306 µg/mL) in data set [9] and 0.5 µM (≈ 0.0766 µg/mL) in [2]. The AUC in data set [4] came to 0.38 µg·h/mL; in data set [8], 3.4 µg·h/mL.
Consider `CC(=O)NC[C@H]1CN(c2ccc(N3CCOCC3)c(F)c2)C(=O)O1` [LINEZOLID], for which the MIC90 in [9] was determined as 0.7 µM (≈ 0.236 µg/mL).

Broadly, the MIC90 is the lowest concentration that inhibits either 90% of growth or 90% of the strains tested, depending on the study. The term AUC denotes the area under the concentration-time curve, a measure of exposure.
